Converted amounts (≈) assume the structure as drawn. The source made the active and inactive calls. The calls are words filed in the database; no cut-off is given here.
Columns and labels:
[1] = test system: Microbotryum violaceum; experiment: Antifungal activity against Ustilago violacea at 50 ug by agar diffusion assay; assay type: functional; conditions: read-out: IZ
Summary of the method: (§1)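 Agar diffusion: crude extracts and pure compounds applied at 50 µg per disk; growth inhibition read as zone diameter (mm).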

[2] = test system: Hepatovirus A; experiment: Antiviral activity against HAV cytHB1.1 in FRhK4 cells assessed as effect on cytopathogenic effect at 0.038 ug/mL after 21 days by immunofluorescence analysis; assay type: functional, organism-based
Summary of the method: (§2)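 FRhK-4 cells in 96-well plates were used. For line 5, cells were inoculated with 2 × 10^7 TCID50/ml HAVcytHB1.1. For line 4, cells were persistently infected with HAV/7. Morphology (cytopathogenicity) was checked microscopically over 21 days, and HAV antigen was detected by immunofluorescence after 21 days.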

[3] = test system: Priestia megaterium; experiment: Antibacterial activity against Bacillus megaterium at 50 ug by agar diffusion assay; assay type: functional; conditions: read-out: IZ; summary of the method: as §1
[4] = molecular target: Human immunodeficiency virus type 1 reverse transcriptase (Human immunodeficiency virus 1) (UniProt Q72547); experiment: Inhibition of HIV1 reverse transcriptase assessed as enzyme residual activity at 0.12 mM
Summary of the method: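 Nonradioactive ELISA-based reverse transcriptase assay. Reaction mixture held 1 ng recombinant HIV-1-RT. Samples were dissolved in 10% DMSO/lysis buffer. Read-out was residual enzyme activity.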

[5] = test system: Escherichia coli; experiment: Antibacterial activity against Escherichia coli at 50 ug by agar diffusion assay; assay type: functional; conditions: read-out: IZ; summary of the method: as §1
[6] = molecular target: Tyrosine-protein kinase Lck (Homo sapiens) (UniProt P06239); experiment: Inhibition of p56 LCK activity at 0.7 mM; parameters: scale not given: the % may be the effect or the level left
Summary of the method: (§3)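 Nonradioactive ELISA-based tyrosine kinase assay. Samples in DMSO/H2O (1:1) were incubated with 1 U p56lck, 1 µM tyrosine kinase substrate II, 1 mM ATP and 10 mM MgCl2 at 30 °C for 60 to 80 min. Buffers: 20% dilution buffer (HEPES, pH 7.0) and 20% assay buffer (Tris, pH 7.5, with Na3VO4). Absorbance read at 415 nm as residual activity.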

[7] = Cytotoxicity against rat L6 cells; assay type: cell-based; conditions: read-out: MIC
[8] = test system: Trypanosoma brucei rhodesiense; experiment: Antitrypanosomal activity against Trypanosoma brucei subsp. rhodesiense; assay type: functional, organism-based
[9] = test system: Hepatovirus A; experiment: Antiviral activity against HAV 7 in FRhK4 cells assessed as effect on cytopathogenic effect at 0.038 ug/mL after 21 days by immunofluorescence analysis; assay type: functional, organism-based; summary of the method: as §2
[10] = test system: Plasmodium falciparum; experiment: Antiplasmodial activity against chloroquine, pyrimethamine-resistant Plasmodium falciparum K1; assay type: functional, organism-based
Summary of the method: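 In vitro assay against P. falciparum strain K1, a Thailand isolate resistant to chloroquine and pyrimethamine. Chloroquine and artemisinin were run as positive controls.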

[11] = test system: Plasmodium falciparum; experiment: Antiplasmodial activity against chloroquine-sensitive Plasmodium falciparum NF54; assay type: functional, organism-based
Summary of the method: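 In vitro assay against P. falciparum strain NF54, of unknown origin and susceptible to standard antimalarials. Chloroquine and artemisinin were run as positive controls.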

[12] = molecular target: Tyrosine-protein kinase Lck (Homo sapiens) (UniProt P06239); experiment: Inhibition of p56 LCK activity at 0.5 mM; parameters: scale not given: the % may be the effect or the level left; summary of the method: as §3
[13] = molecular target: Tyrosine-protein kinase Lck (Homo sapiens) (UniProt P06239); experiment: Inhibition of p56 LCK activity at 0.6 mM; parameters: scale not given: the % may be the effect or the level left; summary of the method: as §3
[14] = Cytotoxicity against mouse peritoneal macrophages; assay type: cell-based, Macrophage; conditions: read-out: MIC
[15] = molecular target: Tyrosine-protein kinase Lck (Homo sapiens) (UniProt P06239); experiment: Inhibition of p56 LCK activity at 0.3 mM; parameters: scale not given: the % may be the effect or the level left; summary of the method: as §3

Tyrosine-protein kinase Lck (Homo sapiens), sequence (P06239 2-509 limits assumed): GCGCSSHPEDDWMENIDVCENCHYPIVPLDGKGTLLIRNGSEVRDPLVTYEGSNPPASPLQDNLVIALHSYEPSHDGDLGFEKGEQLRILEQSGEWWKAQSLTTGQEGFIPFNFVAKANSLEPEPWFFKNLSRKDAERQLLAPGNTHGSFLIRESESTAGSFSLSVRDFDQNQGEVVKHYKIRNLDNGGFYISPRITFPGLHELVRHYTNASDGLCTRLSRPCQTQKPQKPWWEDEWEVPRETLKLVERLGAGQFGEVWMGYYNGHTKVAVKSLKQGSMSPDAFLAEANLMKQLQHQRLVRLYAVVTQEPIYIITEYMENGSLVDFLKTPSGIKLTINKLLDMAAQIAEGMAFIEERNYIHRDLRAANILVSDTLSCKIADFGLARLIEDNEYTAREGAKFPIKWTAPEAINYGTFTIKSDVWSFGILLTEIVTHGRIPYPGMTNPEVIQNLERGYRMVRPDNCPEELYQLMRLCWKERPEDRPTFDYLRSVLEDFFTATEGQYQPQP

| Structure (SMILES) | zone of inhibition at 50 µg/disc [3] | zone of inhibition at 50 µg/disc [5] | MCC [7] | IC50 [10] | IC50 [11] | also measured |
| --- | --- | --- | --- | --- | --- | --- |
| CC1=C(CC/C(C)=C/CC/C(C)=C/CCC2=CCOC2=O)C(C)(C)CCC1 |  |  |  |  |  | zone of inhibition at 50 µg/disc [1]: 2 mm |
| O=C1c2ccccc2-[n+]2ccc3c([nH]c4ccccc43)c21.[Cl-] [FASCAPLYSIN CHLORIDE] | 10 mm | 6 mm | 2.5 µg/mL | 0.05 µg/mL | 0.034 µg/mL | Activity [2]: Active; Activity [4]: 10%; Activity [6]: 10%; IC50 [8]: 630 nM; Activity [9]: Active |
| CC1=C(CC/C(C)=C/CC/C(C)=C/CCC2=CCOC2=O)C(C)(C)CCC1=O |  |  |  |  |  | Activity [12]: 45% |
| C[C@@H]1CC[C@H]2[C@@H](C)C(=O)O[C@@H]3O[C@@]4(C)CC[C@@H]1[C@]32OO4 [ARTEMISININ] |  |  |  | 0.001 µg/mL (≈ 3.54 nM) | 0.002 µg/mL (≈ 7.08 nM) |  |
| CC(=O)CC1(O)c2ccccc2-[n+]2ccc3c([nH]c4ccccc43)c21.[Cl-] (configuration not stated) [HOMOFASCAPLYSIN A] | 11 mm | 9 mm | 1.1 µg/mL | 0.014 µg/mL | 0.024 µg/mL | Activity [13]: 8%; MCC [14]: 30 µg/mL; Activity [15]: 44% |

— ChEMBL document CHEMBL1142632, “A new bioactive sesterterpene and antiplasmodial alkaloids from the marine sponge hyrtios cf. erecta” (J Nat Prod, 2000)
